Screening data (PubChem BioAssay)
TRPC6 inh = mouse TRPC6 channel inhibitors, primary screen, cell-based, HEK293, membrane potential dye; Short transient receptor potential channel 6 (Mus musculus), Q61143; ACh-evoked depolarization; active compounds read low; B-score at 10 µM; 1.1% of 310,000 active; AID 2553, 2010;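 active means B-score under library mean minus 3 SD, initial fluorescence not abnormally high, positive integrated signal ratio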;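 further: B-score derived from integrated fluorescence ratio over the kinetic read; more negative B-score means stronger inhibition of depolarization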
TRPC4 PAM = positive allosteric modulators of TRPC4, primary screen, cell-based, mouse TRPC4beta, HEK293 mu-opioid, Fluo-4 calcium; Short transient receptor potential channel 4 (Mus musculus), Q9QUQ5; DAMGO EC20, Fluo-4 Ca2+ flux; active compounds read high; B-score at 10 µM; 0.42% of 310,000 active; AID 2227, 2009;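 active means B-score of calcium response area above 5 SD of library B-scores, with initial fluorescence ratio within 5 SD of library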;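 further: B-score of integrated fluorescence ratio over time as area under calcium response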
TRPC4 act = activators of mouse TRPC4 channel, primary screen, Fluo4 calcium, HEK293 TRPC4beta/mu-opioid cells | Short transient receptor potential channel 4 (Mus musculus), Q9QUQ5 | Fluo4 calcium fluorescence; active compounds read high | B-score at 10 µM | 0.49% of 310,000 active | AID 2237, 2010;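 active means B-score above 5 SD of library B-scores, and initial fluorescence ratio not above library mean plus 5 SD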;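 further: positive B-score marks a calcium rise read as TRPC4 activation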
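Technique: kinetic Fluo4 calcium fluorescence; Test system: TRPC4beta and mu-opioid receptor HEK293 stable cells; Measure: B-scored integrated calcium fluorescence ratio; Benchmarks: low control buffer alone, high control maximal DAMGO; Schedule: 45 min room-temperature Fluo4 loading, 110 s read.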
TRPC6 act = mouse TRPC6 channel activators, primary screen, cell-based, HEK293, membrane potential dye; Short transient receptor potential channel 6 (Mus musculus), Q61143; HEK293-TRPC6 membrane potential dye fluorescence; active compounds read high; B-score at 10 µM; 0.13% of 310,000 active; AID 2550, 2010;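 active means B-score of the integrated fluorescence ratio above library mean plus 3 SD, and starting fluorescence ratio within library mean plus 5 SD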;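 further: higher score means more depolarization so channel activation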
TRPC4 inh = inhibitors of mouse TRPC4 channel, primary screen, Fluo4 calcium, HEK293 TRPC4beta/mu-opioid cells. DAMGO-evoked Fluo4 calcium flux; active compounds read low. 0.39% of 300,000 active. B-score at 10 µM. Short transient receptor potential channel 4 (Mus musculus), Q9QUQ5. AID 2247, 2010;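 active means B-score over 3 SD under the library average, no early fluorescence shift, positive overall ratio signal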
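Assay system: Stable TRPC4beta/mu-opioid receptor HEK293 cells | Reagent: DAMGO in two steps, submaximal then maximal | Compound dosing: Single concentration per test compound | Signal: Fluo4 Ca2+ flux fluorescence | Evaluation: Per-well B score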
TRPC4 sel inh 2 = second check of whether TRPC6 inhibitors also affect mouse TRPC4; shares compounds with TRPC6 inh; HEK293 TRPC4/MOR, membrane potential dye fluorescence; channel activated by saturating DAMGO dose; inhibition, % at 10 µM; 42% of 920 active;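 active means compounds whose fluorescence signal differed from control wells by over 3 SD, either direction, in both duplicate plates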
TRPC4 spec = mouse TRPC4 modulation by TRPC6 hits, confirmation, selectivity assay for TRPC6 inhibitor project, cell-based, HEK293 TRPC4/mu-opioid, membrane potential dye | shares compounds with TRPC6 inh | membrane potential fluorescence | activity change, negative = inhibition, % at 10 µM | 61% of 920 active;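 active means rise or fall in signal beyond 3 SD of buffer-only wells in both replicate plates, either sign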;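 further: integrated kinetic ratio of fluorescence range over baseline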
HEK293 MPD ctr 2-1 = nonspecific membrane potential effects, parental HEK293, confirmation, counter-screen for TRPC6 inhibitor project, cell-based, second counter screen | shares compounds with TRPC6 inh | parental HEK293 membrane potential dye fluorescence; maximal acetylcholine challenge after compound addition | AID 2779, 2010 | signal change vs control, % at 10 µM | 31% of 920 active;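 active means membrane potential signal moving either way by over 3 SD of the maximum-effect control, in both duplicate plates, meaning non-specific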
HEK293 MPD ctr-1 = membrane potential modulation in parental HEK293, confirmation, counter-screen for TRPC6 inhibitor project, cell-based; AID 2780, 2010; 60% of 920 active; membrane potential signal change, % at 10 µM; shares compounds with TRPC6 inh; parental HEK293 membrane potential dye fluorescence;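 active means membrane potential signal shifting up or down by more than 3 SD of buffer-only wells, on both duplicate plates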
HEK293 MPD ctr-2 = parental HEK293 membrane potential modulation, confirmation, counter-screen for TRPC6 modulator project, cell-based | membrane potential dye fluorescence | 51% of 2,400 active | AID 488924, 2010 | shares compounds with TRPC6 inh | membrane potential signal change, % at 10 µM;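 active means membrane potential signal moves up or down beyond 5 SD from buffer-only wells, on both duplicate plates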
HEK293 MPD ctr 2-2 = second check of TRPC6 modulator effects in parental HEK293 cells | shares compounds with TRPC6 inh | membrane potential dye fluorescence; after compound, maximal acetylcholine stimulation | inhibition, % at 10 µM | 14% of 2,400 active;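 active means membrane potential signal drops by more than 5 SD from the mean control signal, in both duplicate plates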;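 further: plate controls were acetylcholine ECmax control wells for no effect and buffer only wells for full effect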
TRPC4 ctr mod = TRPC4 modulation by TRPC6 hit compounds, confirmation, selectivity assay for TRPC6 modulator project, cell-based, HEK293 TRPC4/mu-opioid, membrane potential dye, mouse; shares compounds with TRPC6 inh; 69% of 2,400 active; membrane potential fluorescence; AID 488927, 2010; percent change from control (negative = decrease, positive = increase), % at 10 µM;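 active means membrane potential signal moved up or down beyond 5 SD of buffer control wells, in both duplicate plates, actives on both sides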;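 further: plate controls were assay buffer wells for no effect and DAMGO maximal-effect wells for full effect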
TRPC4 ctr inh 2 = second check of whether TRPC6 modulators also affect mouse TRPC4; shares compounds with TRPC6 inh; HEK293 TRPC4/mu-opioid, membrane potential dye fluorescence; stimulated with maximal-effect DAMGO; inhibition, % at 10 µM; 55% of 2,400 active;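 active means drop in membrane potential signal beyond 5 SD of the control wells in both duplicate plates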;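 further: TRPC4 counter screen for TRPC6 hits run under conditions tuned for TRPC6 not TRPC4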
TRPC6 block conf = mouse TRPC6 channel inhibitors, confirmation, HEK293 cells, membrane potential dye, duplicate. shares compounds with TRPC6 inh. ACh-evoked depolarization. inhibition, % at 10 µM. 43% of 3,300 active. AID 488960, 2010;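 active means fluorescence ratio falls more than 5 SD below the full-stimulation control mean, in both duplicate runs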;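 further: integrated fluorescence ratio of peak minus minimum over baseline after agonist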
TRPC6 act confirm = mouse TRPC6 channel activators, confirmation, HEK293 cells, membrane potential dye, duplicate; shares compounds with TRPC6 inh; 11% of 2,800 active; activation, % at 10 µM; HEK293-TRPC6 membrane potential dye fluorescence, FDSS;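 active means ratio signal rise beyond 5 SD above unstimulated control wells' mean, seen in both duplicate runs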;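 further: plate controls were buffer EC0 wells for no effect and acetylcholine ECmax response for full effect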
An asterisk follows results filed as active; i = inactive; . = not tested or not shown. Only some compounds are listed: those with a hit (about 2.3% of all), similar ones and a draw of the others.

SMILES	TRPC6 inh	TRPC4 PAM	TRPC4 act	TRPC6 act	TRPC4 inh	TRPC6 block conf	TRPC6 act confirm	others
CCn1cc(CN2CCCC(C(=O)c3sccc3C)C2)cn1 (centres undefined)	i	i	i	i	i	.	.
CC1CN(C(=O)CCC(=O)N2CCC3(CC2)OCCO3)c2cc(Cl)ccc2O1 (centres undefined)	i	i	i	i	i	.	.
Cc1ccc(CN2C3CCCC2CC(NC(=O)Nc2cccc(F)c2)C3)cc1 (centres undefined)	-6.49*	i	53*	i	i	49.0%*	.	HEK293 MPD ctr-2=i;HEK293 MPD ctr 2-2=i;TRPC4 ctr mod=26.5%*;TRPC4 ctr inh 2=95.5%*
Oc1c(Cl)c(Cl)c(Cl)c(Cl)c1Cl	i	i	i	i	i	.	.
N=C1c2ccccc2CN1c1ncccn1	-7.28*	i	i	i	i	i	i	HEK293 MPD ctr-2=i;HEK293 MPD ctr 2-2=i;TRPC4 ctr mod=-11.0%*;TRPC4 ctr inh 2=i
CC1(C)C(C(=O)N2CCN(C(=O)c3ccccc3)CC2)C1(C)C	i	i	i	i	i	.	.
COc1ccc(CCNCc2sccc2C)cc1OC	i	i	i	i	i	.	.
Clc1cccc(N2CCNCC2)c1Cl	-8.96*	i	i	i	i	55.5%*	i	TRPC4 sel inh 2=72.5%*;TRPC4 spec=-0.4%*;HEK293 MPD ctr 2-1=i;HEK293 MPD ctr-1=1.9%*
OC(c1cccc(Cl)c1)(c1cccc(Cl)c1)C1CN2CCC1CC2 (centres undefined)	-8*	i	i	i	i	70.5%*	i	HEK293 MPD ctr-2=i;HEK293 MPD ctr 2-2=i;TRPC4 ctr mod=10.0%*;TRPC4 ctr inh 2=i
CNC(C(=O)c1ccccc1)C(OC)c1cccc([N+](=O)[O-])c1 (centres undefined)	i	i	i	i	i	.	.
